Measurements reported in ChEMBL document CHEMBL2375348, “Aminopropylindenes derived from Grundmann's ketone as a novel chemotype of oxidosqualene cyclase inhibitors” (Eur J Med Chem, 2013).

Tests used:
[1] = test system: HL-60; test: Cytotoxicity against human HL60 cells after 24 hrs by MTT assay; format: cell-based; details: HL-60, 24 h
[2] = biological target: T1, Lanosterol synthase (Pneumocystis carinii, UniProt Q96WJ0); test: Inhibition of Pneumocystis carinii lanosterol synthase expressed in Saccharomyces cerevisiae SMY8[pBJ4.21] using [14C]-(3S)-2,3-oxidosqualene as substrate
T1 sequence (Q96WJ0 whole entry): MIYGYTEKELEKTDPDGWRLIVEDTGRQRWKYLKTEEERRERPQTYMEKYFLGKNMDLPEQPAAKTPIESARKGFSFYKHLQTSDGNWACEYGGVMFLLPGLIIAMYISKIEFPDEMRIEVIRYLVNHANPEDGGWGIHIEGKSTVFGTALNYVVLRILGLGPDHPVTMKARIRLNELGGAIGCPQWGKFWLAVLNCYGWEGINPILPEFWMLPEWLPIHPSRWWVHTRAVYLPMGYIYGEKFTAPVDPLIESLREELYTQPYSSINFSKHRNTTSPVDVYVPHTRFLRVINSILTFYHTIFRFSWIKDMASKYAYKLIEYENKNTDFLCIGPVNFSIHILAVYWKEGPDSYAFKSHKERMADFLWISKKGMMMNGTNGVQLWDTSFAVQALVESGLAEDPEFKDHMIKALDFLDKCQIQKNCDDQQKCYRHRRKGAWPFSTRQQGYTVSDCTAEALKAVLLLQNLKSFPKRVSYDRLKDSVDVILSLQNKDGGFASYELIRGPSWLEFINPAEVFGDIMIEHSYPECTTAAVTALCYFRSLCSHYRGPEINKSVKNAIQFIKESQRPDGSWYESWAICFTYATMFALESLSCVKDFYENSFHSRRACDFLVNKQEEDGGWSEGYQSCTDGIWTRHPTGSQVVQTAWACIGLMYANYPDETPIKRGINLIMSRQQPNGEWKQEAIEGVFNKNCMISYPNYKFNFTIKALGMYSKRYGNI
Procedure, shortened: (§1)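 ERG7-deficient hem1 yeast SMY8 strains were grown aerobically at 30 °C in YPD with hemin and ergosterol, then induced in YPG with hemin (plus ergosterol for A. thaliana). Lyticase/Potter homogenates were incubated with [14C]-(3S)-2,3-oxidosqualene (1000 cpm) at increasing inhibitor levels. Reactions were stopped with KOH/MeOH and saponified at 80 °C for 30 min; extracted conversion was read by TLC radioscan. IC50 came from nonlinear regression; two experiments, each in duplicate.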

[3] = biological target: Cycloartenol synthase (Arabidopsis thaliana, UniProt P38605); test: Inhibition of Arabidopsis thaliana cycloartenol synthase expressed in Saccharomyces cerevisiae SMY8[pSM60.21] using [14C]-(3S)-2,3-oxidosqualene as substrate; procedure, shortened: as §1
[4] = biological target: T2, Lanosterol synthase ERG7 (Saccharomyces cerevisiae S288c, UniProt P38604); test: Inhibition of wild type yeast lanosterol synthase expressed in Saccharomyces cerevisiae SMY8[pSM61.21] using [14C]-(3S)-2,3-oxidosqualene as substrate; procedure, shortened: as §1
T2 sequence (P38604 whole entry): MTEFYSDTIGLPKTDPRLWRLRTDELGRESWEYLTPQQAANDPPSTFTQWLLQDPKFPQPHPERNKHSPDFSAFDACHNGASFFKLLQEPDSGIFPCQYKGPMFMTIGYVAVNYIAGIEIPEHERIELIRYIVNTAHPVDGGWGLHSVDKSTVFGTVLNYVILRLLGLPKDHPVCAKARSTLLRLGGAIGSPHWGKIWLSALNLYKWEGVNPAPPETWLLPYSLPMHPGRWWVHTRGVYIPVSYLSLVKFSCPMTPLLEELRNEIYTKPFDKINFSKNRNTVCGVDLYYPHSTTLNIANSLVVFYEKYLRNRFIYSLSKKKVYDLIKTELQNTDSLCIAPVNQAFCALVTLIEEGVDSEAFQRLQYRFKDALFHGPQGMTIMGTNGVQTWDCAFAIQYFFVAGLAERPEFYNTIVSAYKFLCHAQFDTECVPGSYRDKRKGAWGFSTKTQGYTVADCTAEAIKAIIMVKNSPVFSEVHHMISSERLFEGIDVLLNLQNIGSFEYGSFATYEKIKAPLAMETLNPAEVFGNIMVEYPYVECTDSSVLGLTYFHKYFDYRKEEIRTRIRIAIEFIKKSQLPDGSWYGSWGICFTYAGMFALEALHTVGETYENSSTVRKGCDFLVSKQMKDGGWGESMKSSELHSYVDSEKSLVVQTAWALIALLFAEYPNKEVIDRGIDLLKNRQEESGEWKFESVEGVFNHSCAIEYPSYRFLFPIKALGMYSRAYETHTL

[5] = biological target: T3, Lanosterol synthase (Homo sapiens, UniProt P48449); test: Inhibition of human lanosterol synthase expressed in Saccharomyces cerevisiae SMY8[pSOB1.1] using [14C]-(3S)-2,3-oxidosqualene as substrate
T3 sequence (P48449 whole entry): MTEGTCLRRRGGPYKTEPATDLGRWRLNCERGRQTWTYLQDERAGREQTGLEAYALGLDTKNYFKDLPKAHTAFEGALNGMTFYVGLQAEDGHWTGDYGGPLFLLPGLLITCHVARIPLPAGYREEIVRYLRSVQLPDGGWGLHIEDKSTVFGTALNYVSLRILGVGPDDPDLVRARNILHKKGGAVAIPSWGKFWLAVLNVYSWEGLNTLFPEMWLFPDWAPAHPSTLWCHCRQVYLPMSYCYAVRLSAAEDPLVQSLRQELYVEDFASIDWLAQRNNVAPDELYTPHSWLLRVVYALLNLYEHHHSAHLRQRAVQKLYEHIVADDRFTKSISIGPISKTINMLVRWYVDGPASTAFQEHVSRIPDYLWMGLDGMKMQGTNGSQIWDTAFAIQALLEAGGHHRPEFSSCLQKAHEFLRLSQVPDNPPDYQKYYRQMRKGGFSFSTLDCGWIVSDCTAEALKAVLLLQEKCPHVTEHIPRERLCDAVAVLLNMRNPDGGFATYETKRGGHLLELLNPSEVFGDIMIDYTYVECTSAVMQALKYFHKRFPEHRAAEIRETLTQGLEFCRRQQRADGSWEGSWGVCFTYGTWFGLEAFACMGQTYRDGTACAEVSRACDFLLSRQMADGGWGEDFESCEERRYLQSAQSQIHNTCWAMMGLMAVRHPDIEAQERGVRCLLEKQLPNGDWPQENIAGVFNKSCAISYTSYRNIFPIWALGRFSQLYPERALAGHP

[6] = Inhibition of Trypanosoma cruzi lanosterol synthase expressed in Saccharomyces cerevisiae SMY8[pBJ1.21] using [14C]-(3S)-2,3-oxidosqualene as substrate; procedure, shortened: as §1
[7] = test system: HL-60; test: Inhibition of cholesterol biosynthesis in human HL60 cells at 1 uM; format: functional
Procedure, shortened: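 HL-60 cells were incubated with 2-13C-acetate and inhibitor at 1 μM, in triplicate. Newly made 13C-labelled cholesterol was separated from pre-existing unlabelled cholesterol by GC-MS. Decrease in cholesterol biosynthesis was expressed against untreated controls.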

Chain of Cycloartenol synthase (P38605 whole entry): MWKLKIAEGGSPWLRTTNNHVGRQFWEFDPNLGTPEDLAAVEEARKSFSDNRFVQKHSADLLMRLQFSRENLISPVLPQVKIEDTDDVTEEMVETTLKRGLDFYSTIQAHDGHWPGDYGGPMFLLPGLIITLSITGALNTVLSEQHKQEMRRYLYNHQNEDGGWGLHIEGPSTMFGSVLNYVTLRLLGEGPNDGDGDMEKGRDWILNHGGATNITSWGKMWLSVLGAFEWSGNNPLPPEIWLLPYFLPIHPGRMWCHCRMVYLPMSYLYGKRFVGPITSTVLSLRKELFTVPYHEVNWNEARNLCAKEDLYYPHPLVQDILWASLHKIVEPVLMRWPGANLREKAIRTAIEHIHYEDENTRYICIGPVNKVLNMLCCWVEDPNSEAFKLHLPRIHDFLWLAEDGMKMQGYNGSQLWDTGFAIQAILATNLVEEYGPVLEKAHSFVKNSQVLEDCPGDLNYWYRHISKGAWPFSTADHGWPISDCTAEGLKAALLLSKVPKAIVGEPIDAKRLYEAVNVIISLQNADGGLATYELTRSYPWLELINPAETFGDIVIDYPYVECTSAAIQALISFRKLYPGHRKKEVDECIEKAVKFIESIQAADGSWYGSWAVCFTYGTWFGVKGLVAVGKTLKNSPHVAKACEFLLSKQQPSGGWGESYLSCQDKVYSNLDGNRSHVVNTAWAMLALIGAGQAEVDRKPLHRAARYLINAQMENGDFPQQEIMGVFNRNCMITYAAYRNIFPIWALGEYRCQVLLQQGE

Compound | IC50 [1] | IC50 [2] | IC50 [3] | IC50 [4] | IC50 [5] | IC50 [6] | inhibition at 1 µM [7]
CC(C)CCC[C@@H](C)[C@H]1CCC2=C(CCC[n+]3ccccc3)CCC[C@@]21C | 3.5 µM | 11 µM | 0.2 µM | 4.2 µM | 12.5 µM | > 20 µM | –
CN(C)Cc1ccc(C2CCC(N(C)C(=O)c3ccc(Cl)cc3)CC2)cc1 (configuration not stated) | > 50 µM | – | – | – | – | – | 60%
C=CCN(C)CCCC1=C2CC[C@H]([C@H](C)CCCC(C)C)[C@@]2(C)CCC1 | > 100 µM | 0.9 µM | 0.6 µM | 1.5 µM | 1 µM | 0.8 µM | > 90%
CNCCCC1=C2CC[C@H]([C@H](C)CCCC(C)C)[C@@]2(C)CCC1 | > 100 µM | > 20 µM | > 20 µM | > 20 µM | > 20 µM | > 20 µM | –
CC(C)CCC[C@@H](C)[C@H]1CCC2=C(CCCN(C)C)CCC[C@@]21C | > 100 µM | 13 µM | 0.3 µM | 1.3 µM | 4.5 µM | 0.6 µM | > 90%
CC(C)CCC[C@@H](C)[C@H]1CCC2=C(CCCN3CCCCC3)CCC[C@@]21C | > 100 µM | 17 µM | 0.5 µM | 2.1 µM | 11.9 µM | > 20 µM | –
CC(C)CCC[C@@H](C)[C@H]1CCC2=C(CCC[N+](C)(C)[O-])CCC[C@@]21C | 20 µM | 15 µM | 1.3 µM | 2.5 µM | > 20 µM | 3 µM | –
C=CCN(C)CCCCCCOc1ccc(C(=O)c2ccc(Br)cc2)c(F)c1 | 8 µM | – | – | – | – | – | > 90%
